STEP inh – STEP (human) phosphatase inhibition. recombinant STEP, OMFP fluorogenic substrate, fluorescence. 0.25% of 360,000 active. P54829. AID 588621. inhibition, % at 20 µM;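 active = inhibition at 20 µM, scaled per plate between control wells, above about 37%, limit read from the data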;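 also: 0% = DMSO with enzyme and substrate and 100% = substrate only without enzyme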
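Material: STEP (striatal-enriched tyrosine phosphatase) enzyme, cell-free | Medium: 50 mM Bis-Tris pH 6.0 with 2.5 mM DTT and 0.005% Tween 20 | Read-out: Percent inhibition scaled to no-enzyme and uninhibited-enzyme controls, plate-pattern corrected | Signal: Fluorescence read at 480 nm ex / 540 nm em | Times: 20 min reaction, room temperature, in the dark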
SUMO1-SIM PPI – alters human SUMO1 binding to SIM partners | P63165 | SUMO1 binding to a labelled peptide, TR-FRET, 1 h | inhibition, % at 20 µM | 0.33% of 360,000 active | AID 602429; in the data active = inhibition above about 37%
Target sequence (P63165 whole entry, looked up): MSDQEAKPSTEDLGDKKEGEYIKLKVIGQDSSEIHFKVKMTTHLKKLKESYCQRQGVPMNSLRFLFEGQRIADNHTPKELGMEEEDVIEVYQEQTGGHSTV
Scp-1 inhibitor – Scp-1 (human) phosphatase inhibition | 0.88% of 340,000 active | Recombinant Scp1, phosphopeptide, malachite green phosphate absorbance | AID 493091 | Q9GZU7 | inhibition, % at 20 µM;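 active = inhibition above about 50% at 20 µM, limit read from the data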;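 also: plate controls were DMSO wells with enzyme for no effect and wells lacking enzyme for full effect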
Target sequence (Q9GZU7 76-261 limits assumed): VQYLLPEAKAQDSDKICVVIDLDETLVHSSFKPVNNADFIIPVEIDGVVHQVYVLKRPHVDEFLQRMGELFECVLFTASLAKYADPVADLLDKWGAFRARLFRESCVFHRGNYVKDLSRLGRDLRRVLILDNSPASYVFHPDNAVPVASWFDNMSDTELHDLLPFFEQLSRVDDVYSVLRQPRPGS
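Test system – truncated SCP-1 phosphatase (76-261aa) · Reagent – Phosphorylated 17-residue peptide substrate · Incubation – 45 min room-temperature reaction, 5 min colour, 30 min stabiliser · Detection – colorimetric phosphate reagent with accelerator and stabiliser, absorbance at 630 nm · Measure – % inhibition at 20 µM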
DNMT1 inh – blocks human DNA methyltransferase DNMT1 | inhibition (reported as % activation of signal), % at 10 µM | P26358 | 0.83% of 360,000 active | DNMT1 molecular beacon, Hinp1I cleavage, fluorescence; in the data active = inhibition above about 50%
CSN deneddyl inh – inhibitors of human CSN-mediated cullin deneddylation; Q92905; Purified CSN, SCF-Nedd8-OG deneddylation, fluorescence polarization; inhibition, % at 12.5 µM; 0.38% of 360,000 active; AID 651999;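 active = pattern-corrected inhibition above about 35%, with an unprinted fluorescence ratio check between 0.5 and 1.5, limit read from the data, passing the limit was not always enough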;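 also: 0% = enzyme with substrate and 100% = substrate without enzyme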
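Test system: Human Csn5 produced in HEK293T cells | Compound: 12.5 µM single point | Times: 90 min, room temperature | Signal: Fluorescence polarization readout | Read-out basis: % inhibition of substrate cleavage by Csn5 | Controls: no-enzyme wells high, enzyme-with-substrate wells low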
LMPTP inh – blocks human LMPTP phosphatase; P24666; recombinant LMPTP-A, OMFP fluorogenic substrate, fluorescence intensity; inhibition, % at 20 µM; 0.22% of 360,000 active;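 active = compounds that cut the enzyme signal by at least half of the control window in the single-dose screen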;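 also: plate controls were DMSO wells with enzyme plus substrate for no effect and substrate without enzyme for full effect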
Target sequence (P24666 whole entry, looked up): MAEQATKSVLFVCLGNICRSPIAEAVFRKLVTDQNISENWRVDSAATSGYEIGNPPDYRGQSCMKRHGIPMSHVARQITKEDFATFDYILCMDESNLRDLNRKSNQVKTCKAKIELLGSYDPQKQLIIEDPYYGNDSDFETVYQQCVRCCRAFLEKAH
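Test system: LMPTP-A phosphatase enzyme; input: 0.625 nM LMPTP-A final; reagent: OMFP substrate, 400 µM final; compound dosing: 20 µM single dose, 3% DMSO; incubation: 50 min dark incubation at room temperature; measured by: endpoint fluorescence intensity from OMFP dephosphorylation; measure: % inhibition relative to no-enzyme and uninhibited control wells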
Scp-1 conf – confirmation of human Scp-1 phosphatase inhibitors | shares compounds with Scp-1 inhibitor | recombinant SCP-1 catalytic domain, phosphate release, malachite green absorbance | inhibition, % at 20 µM | 61% of 2,500 active;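 also: plate controls were DMSO with enzyme for no effect and buffer wells lacking enzyme for full effect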
MG interference – colorimetric interference in Scp-1 counter-screen | shares compounds with Scp-1 inhibitor | AID 540313 | apparent inhibition (interference), % at 20 µM | Colorimetric interference counterscreen, malachite green absorbance 630 nm | 2,500 tested, under 10 active;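 also: compounds added after enzyme reaction finished so only phosphate colour detection is probed; plate controls were DMSO wells with completed Scp-1 reaction for no effect and substrate wells lacking enzyme for full effect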
Scp-1 Tm shift – Scp-1 (human) binding by thermal shift | Recombinant SCP1, Sypro Orange thermal shift Tm | thermal shift relative to vanadate control, % at 40 µM | shares compounds with Scp-1 inhibitor | 25% of 1,500 active;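 active = substances whose mean melting-temperature shift, as a percentage of the reference inhibitor's shift, reaches about 5.3%, limit read from the data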;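 also: 0% = Tm of DMSO wells and 100% = Tm with sodium orthovanadate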
* hit, by the source's call; x = not tested or not shown. Rows were chosen to be rich in hits. Some 2% of all compounds tested hit in one or more screens of this group.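 The calls were made as follows, unless noted: active = inhibition of at least 30% at 20 µM; inactive = the rest.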

SMILES	STEP inh	SUMO1-SIM PPI	Scp-1 inhibitor	DNMT1 inh	CSN deneddyl inh	LMPTP inh	Scp-1 conf	MG interference	others
O=C(N/N=C/c1ccc2ccccc2c1)c1ccc(COc2ccc3c(c2)CCC3)o1	5	-1	102*	17	5	32	71*	-18	Scp-1 Tm shift=-21
CCC(=O)N1CCCC(C(=O)NCc2ccc(C(C)C)cc2)CC1 (stereo not drawn)	-3	-2	x	2	3	-1	x	x
CCCCC(=O)Nc1ccc(N2CCN(C(=O)CC)CC2)cc1	1	-5	-11	7	-8	-1	x	x
COc1ccc(C(=O)NCC(=O)N2CCCC(C(F)(F)F)C2)cc1OC (stereo not drawn)	-1	-33	-7	-2	1	-11	x	x
CC1=NNC(=O)C1CCC(=O)N/N=C/c1c(Cl)cccc1Cl (stereo not drawn)	1	-1	5	-2	-4	0	-8	-6
CSCCC(NC(=O)C1CCC(C)CC1)C(=O)NCCN1CCC(C)CC1 (stereo not drawn)	-2	4	-8	-2	4	-2	x	x
CCOC(=O)c1sc(NC(=O)C2C3C=CC(C3)C2C(=O)O)nc1C (stereo not drawn)	22	-2	54*	24	-4	-1	42*	-11	Scp-1 Tm shift=-1
CCCC(NC(=O)Cc1c(C)c2cc3c(C)c(C)oc3c(C)c2oc1=O)C(=O)N[C@@H](Cc1ccccc1)C(=O)O (stereo partly drawn)	10	20	98*	18	33	21	88*	-8	Scp-1 Tm shift=-18
CSc1nc2n(n1)C(C)C1=C(CCCC1=O)N2 (stereo not drawn)	-4	-4	-7	1	-8	0	x	x
O=C(COc1ccc(Cl)cc1)NNC(=O)c1ccc(=O)[nH]c1	2	-3	59*	1	0	0	26	6
Cc1cccc(NC(=O)CSc2nc3[nH]c(=O)cc(O)c3s2)c1	3	7	61*	31	-1	1	37*	-12	Scp-1 Tm shift=14*
COc1ccccc1N1CCN(C(c2cc3ccc(C)cc3[nH]c2=O)c2nnnn2C2CCCC2)CC1 (stereo not drawn)	7	-2	-3	-1	-1	1	x	x
COc1ccc(Br)cc1/C=C(\C(=O)O)c1ccc(S(=O)(=O)N2CCCC2)s1	3	-2	67*	42	0	5	60*	-24	Scp-1 Tm shift=6.3*
COc1ccc2nc(NCCO)[nH]c2c1	-3	4	-5	-1	-3	-2	x	x
CCc1ccc(C(C)NC(=O)Cn2cnc3c(=O)n(C)c(=O)n(C)c32)cc1 (stereo not drawn)	-1	0	-2	-1	0	0	-1	-2
Cc1coc2c(C)c3oc(=O)c(CCC(=O)N[C@@H](C)C(=O)N[C@@H](Cc4ccccc4)C(=O)O)c(C)c3cc12	44*	-2	104*	19	11	23	64*	-18	Scp-1 Tm shift=-33
Cc1nc2ccc(C(=O)N/N=C/c3ccccc3O)cc2[nH]1	13	-4	-5	1	1	0	x	x
COC(=O)c1cc(=O)nc2sc3ccccc3n12	-3	2	0	4	6	0	x	x
Cc1ccc2nc(-c3ccccc3)cc(C(=O)N(C)CC(=O)Nc3ccccc3Br)c2c1	0	-5	-3	-3	3	1	x	x
Cc1nc(CNC(=O)c2ccccc2OC2CCN(S(C)(=O)=O)CC2)cs1	-2	1	61*	1	-7	-1	-29	-21
N#CCCN(Cc1cccnc1)C(=O)c1sc2cc(F)ccc2c1Cl	-1	-7	3	1	5	0	x	x
CCCCCN1C=CC=C/C1=C\C=C(C#N)C#N	0	-21	-3	-1	1	1	x	x
